Results from ChEMBL document CHEMBL1782031, “Urea/thiourea derivatives of quinazolinone-lysine conjugates: synthesis and structure-activity relationships of a new series of antimicrobials” (2011).

Experiments:
Type in all cases: functional
Settings in all cases: read-out: DIZ
Escherichia coli = test: Antibacterial activity against Escherichia coli at 10 ug/disc after 24 hrs by disc diffusion method
How it was run: (§1)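 Disc diffusion assay. Discs were held at 4 °C for 2 h so the compounds could diffuse, then incubated at 28 °C. Inhibition zone diameters were measured in mm after 24 h. Each compound was tested in triplicate.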

Xanthomonas oryzae = test: Antibacterial activity against Xanthomonas oryzae at 10 ug/disc after 24 hrs by disc diffusion method
Pseudomonas fluorescens = test: Antibacterial activity against Pseudomonas fluorescens at 10 ug/disc after 24 hrs by disc diffusion method; how it was run: as §1
[1] = Antibacterial activity against Xanthomonas campestris pvs. at 10 ug/disc after 24 hrs by disc diffusion method; how it was run: as §1
Bacillus subtilis = test: Antibacterial activity against Bacillus subtilis at 10 ug/disc after 24 hrs by disc diffusion method; how it was run: as §1

Compound | zone of inhibition at 10 µg/disc (Escherichia coli) | zone of inhibition at 10 µg/disc (Xanthomonas oryzae) | zone of inhibition at 10 µg/disc (Pseudomonas fluorescens) | zone of inhibition at 10 µg/disc [1] | zone of inhibition at 10 µg/disc (Bacillus subtilis)
CC(C)(C)OC(=O)NCCCC[C@H](NC(=O)CCc1nc2ccccc2c(=O)[nH]1)C(=O)O | 11 mm | 14 mm | 14 mm | 13 mm | 10 mm
O=C(CCc1nc2ccccc2c(=O)[nH]1)N[C@@H](CCCCNC(=O)Nc1cccc(F)c1)C(=O)O | 35 mm | 34 mm | 34 mm | 33 mm | 35 mm
NCCCC[C@H](NC(=O)CCCc1nc2ccccc2c(=O)[nH]1)C(=O)O | 10 mm | 12 mm | 12 mm | 13 mm | 14 mm
O=C(CCCc1nc2ccccc2c(=O)[nH]1)N[C@@H](CCCCNC(=O)Nc1cccc(F)c1)C(=O)O | 36 mm | 36 mm | 35 mm | 34 mm | 35 mm
COC(=O)[C@H](CCCCNC(=S)Nc1ccc(F)cc1C)NC(=O)CCc1nc2ccccc2c(=O)[nH]1 | 32 mm | 34 mm | 34 mm | 33 mm | 33 mm
Cc1cc(F)ccc1NC(=S)NCCCC[C@H](NC(=O)CCc1nc2ccccc2c(=O)[nH]1)C(=O)O | 33 mm | 35 mm | 35 mm | 34 mm | 34 mm
Cc1ccccc1NC(=S)NCCCC[C@H](NC(=O)CCc1nc2ccccc2c(=O)[nH]1)C(=O)O | 23 mm | 28 mm | 25 mm | 28 mm | 23 mm
COC(=O)[C@H](CCCCNC(=O)Nc1ccc(Cl)cc1)NC(=O)CCCc1nc2ccccc2c(=O)[nH]1 | 26 mm | 30 mm | 29 mm | 28 mm | 25 mm
COC(=O)[C@H](CCCCNC(=O)OC(C)(C)C)NC(=O)CCCc1nc2ccccc2c(=O)[nH]1 | 8 mm | 9 mm | 8 mm | 7 mm | 6 mm
COC(=O)[C@H](CCCCNC(=O)OC(C)(C)C)NC(=O)CCc1nc2ccccc2c(=O)[nH]1 | 9 mm | 12 mm | 11 mm | 12 mm | 8 mm
COc1ccc(NC(=O)NCCCC[C@H](NC(=O)CCCc2nc3ccccc3c(=O)[nH]2)C(=O)O)cc1 | 24 mm | 26 mm | 23 mm | 25 mm | 22 mm
COC(=O)[C@H](CCCCNC(=S)Nc1ccccc1C)NC(=O)CCc1nc2ccccc2c(=O)[nH]1 | 22 mm | 26 mm | 24 mm | 27 mm | 23 mm
O=C(CCCc1nc2ccccc2c(=O)[nH]1)N[C@@H](CCCCNC(=S)Nc1cccc(F)c1)C(=O)O | 32 mm | 34 mm | 32 mm | 33 mm | 34 mm
COC(=O)[C@H](CCCCNS(C)(=O)=O)NC(=O)CCc1nc2ccccc2c(=O)[nH]1 | 6 mm | 11 mm | 9 mm | 8 mm | 8 mm
COC(=O)[C@H](CCCCNC(=O)Nc1ccc(OC)cc1)NC(=O)CCCc1nc2ccccc2c(=O)[nH]1 | 21 mm | 25 mm | 22 mm | 24 mm | 20 mm
